For data set [1], the species on record is Mus musculus. Nature of the data set: Compound was evaluated for the dose required to inhibit the humoral response to 50% (immune activity). The class given is functional. In outline: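 Humoral response to EL4 in Balb/c mice measured as complement-dependent lysis titer of 51Cr-labeled EL4 cells by day-10 sera. Mice were given oral daily doses from day 0 to day 9 at several levels. ED50 was obtained by linear interpolation between the doses bracketing 50% inhibition of the control titer.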

The subject of data set [2] is Mus musculus. Nature of the data set: Immunological activity in mice as the percentage of suppression of the cellular response to EI4 tumor cells at 10 mg/kg. Type of data set: functional. In outline: (§1)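 Balb/c mice, groups of 10, immunized ip on day 0 with 10^7 EL4 ascites tumor cells. Dosed orally 10 mg/kg once daily days 0-9, in water with a little NaOH (circa pH 8.5); saline controls. On day 10, spleen cells (1.5×10^7 viable) incubated with 51Cr-labeled EL4 cells (0.5×10^6) for 3 h at 37 °C in 10% CO2. Lysis corrected for spontaneous release; reported as % inhibition of control lysis.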

Data set [3] is described as follows: Acid dissociation constant was determined. The class given is ADME. Summed up:
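pKa by potentiometric titration in 2:1 dioxane-H2O (v/v) against 0.5 N NaOH; apparent pKa read as the pH at half-neutralization.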

Data set [4] has as its system Mus musculus. As to the kind of experiment: Compound was evaluated for immunological activity in mice as the percentage of suppression of the humoral response to EI4 tumor cells at 10 mg/kg, po. Type of data set: functional. In outline:
(§2)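 Balb/c mice, groups of 10, immunized ip on day 0 with 10^7 EL4 cells. Dosed orally 10 mg/kg once daily days 0-9, in water with a little NaOH (pH ~8.5); saline controls. Titer taken as the dilution giving 50% maximal lysis; reported as % inhibition of control titer.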

Data set [5] is filed under the species Mus musculus. Nature of the data set: Compound was evaluated for the dose required to inhibit the cellular response to 50% (immune activity). The class given is functional. Summed up:
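Cellular response to EL4 in Balb/c mice measured by spleen-cell lysis of 51Cr-labeled EL4 cells (3 h, 37 °C). Mice were given oral daily doses from day 0 to day 9 at several levels, tested up to 300 mg/kg. ED50 was obtained by linear interpolation between the doses giving above and below 50% inhibition.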

In data set [6] the test system is Mus musculus. Nature of the data set: Compound was evaluated for immunological activity in mice as the percentage of suppression of the humoral response to EI4 tumor cells at 10 mg/kg, po; Data unreliable. Type of data set: functional, organism-based. The arrangement: dose 10 mg/kg. In outline:
as §2

In data set [7] the test system is Mus musculus. As to the kind of experiment: Compound was evaluated for immunological activity in mice as the percentage of suppression of the cellular response to EI4 tumor cells at 10 mg/kg, po. The class given is functional. In outline: as §1

Results on 26 molecules are retold here after ChEMBL document CHEMBL1121658, “Novel immunosuppressive agents. Potent immunological activity of some bensothiopyrano [4,3-c]pyrazol-3-ones” (J Med Chem, 1981).

Turning to `COc1ccc(-n2nc3c(c2O)CSc2ccccc2-3)cc1`, the ED50 (commonly the dose that gives a 50% effect, or the effect in half of the subjects) in data set [1] was found to be 150 mg/kg; in data set [5], 240 mg/kg. Also, the Suppression is given as -11% in data set [2] and -6% in data set [4]. Moreover, the pKa – broadly, the pH at which an ionisable group is half protonated – in data set [3] is 7.76.

For the molecule `Oc1c2c(nn1-c1ccc(F)cc1)-c1ccccc1SC2`, the ED50 in data set [1] came to 3.3 mg/kg; in data set [5] it was 5.5 mg/kg. Besides, the figures for the Suppression in data set [2] and in data set [4] were 86% and above 90%, respectively.

With `O=c1c2csc3ccccc3c-2nn1-c1ccc(Cl)cc1`, the figures for the Suppression in data set [2] and in data set [4] were 63% and above 90%, respectively.

For `Cn1cnc([N+](=O)[O-])c1Sc1ncnc2[nH]cnc12` [AZATHIOPRINE], the Suppression is -3% in data set [2] and 6% in data set [4].

In the case of `Oc1c2c(nn1-c1c(Cl)cccc1Cl)-c1ccccc1SC2`, the Suppression in data set [2] is 1%; in data set [4] it was 4%.

For `Oc1c2c(nn1-c1cccc(Cl)c1Cl)-c1ccccc1SC2`, the results for the Suppression in data set [2] and in data set [4] were 5% and 51%, respectively. For the same molecule, the pKa in data set [3] was found to be 7.28.

For the molecule `Oc1c2c(nn1-c1ccc(Cl)cc1Cl)-c1ccccc1SC2`, the Suppression in data set [2] is -4%; in data set [4], 20%.

On to `O=P1(N(CCCl)CCCl)NCCCO1` (centres undefined) [CYCLOPHOSPHAMIDE ANHYDROUS], for which the Suppression in data set [2] is on record as 52%; in data set [4], above 90%.

For the molecule `[O-][S+]1Cc2c(nn(-c3ccc(Cl)cc3)c2O)-c2ccccc21` (centres undefined), the Suppression in data set [2] and in data set [4] was above 90% throughout.

For the molecule `Sc1ncnc2nc[nH]c12` [MERCAPTOPURINE ANHYDROUS], the Suppression came out at 63% in data set [2] and 52% in data set [4].

For `Oc1c2c(nn1-c1ccccn1)-c1ccccc1SC2`, the Suppression was 2% in data set [2] and -19% in data set [4].

As for `Oc1c2c(nn1Cc1ccccc1)-c1ccccc1SC2`, the Suppression is reported as -3% in data set [2] and 0% in data set [4].

On to `Oc1c2c(nn1CC(F)(F)F)-c1ccccc1SC2`, for which the Suppression is reported as -2% in data set [2] and 17% in data set [4].

Take `Cc1ccc(-n2nc3c(c2O)CSc2ccccc2-3)cc1`: the Suppression in data set [2] turned out to be 19%; in data set [4] it was 46%. In data set [3], this molecule yielded a pKa of 7.64.

Regarding `Oc1c2c(nn1-c1ccc(Br)cc1)-c1ccccc1SC2`, the ED50 in data set [1] worked out at 2 mg/kg; in data set [5] it was 3.3 mg/kg. Also, the results for the Suppression in data set [2] and in data set [4] were 84% and above 90%, respectively. Further, in data set [3], the pKa was determined as 7.13.

Regarding `O=[N+]([O-])c1ccc(-n2nc3c(c2O)CSc2ccccc2-3)cc1`, the Suppression is 27% in data set [2] and “Data unreliable” in data set [6].

Regarding `Cn1nc2c(c1O)CSc1ccccc1-2`, the Suppression in data set [2] is 14%; in data set [4], -3%.

`Oc1c2c(nn1-c1ccccc1Cl)-c1ccccc1SC2`: the results for the Suppression in data set [2] and in data set [4] were 8% and 45%, respectively. This molecule registered a pKa in data set [3] of 7.74.

As to `Oc1c2c(nn1-c1cccc(Cl)c1)-c1ccccc1SC2`, the 50% effective dose (ED50) in data set [1] was determined as 9 mg/kg; in data set [5], 45 mg/kg. The Suppression in data set [7] is 16%; in data set [4] it was 67%.

Regarding `Oc1c2c(nn1-c1ccc(C(F)(F)F)cc1)-c1ccccc1SC2`, the figures for the ED50 in data set [1] and in data set [5] were 6 mg/kg and 6.5 mg/kg, respectively. Besides, the Suppression in data set [2] is reported as 71%; in data set [4], above 90%.

In the case of `Oc1c2c(nn1-c1ccc(Cl)cc1)-c1ccccc1SC2`, the median effective dose (ED50) worked out at 0.5 mg/kg in data set [1] and 2 mg/kg in data set [5]. In addition, the Suppression in data set [2] and in data set [4] was above 90% each time. The molecule further displayed a pKa in data set [3] of 7.56.

As to `Oc1[nH]nc2c1CSc1ccccc1-2`, the Suppression in data set [2] is reported as 1%; in data set [6] it was “Data unreliable”.

As to `CS(=O)(=O)c1ccc(-n2nc3c(c2O)CSc2ccccc2-3)cc1`, the ED50 is 170 mg/kg in data set [1] and above 300 mg/kg in data set [5]. The results for the Suppression in data set [2] and in data set [4] were 1% and 28%, respectively.

Consider `Oc1c2c(nn1-c1cc(Cl)cc(Cl)c1)-c1ccccc1SC2`, for which the ED50 came to 8 mg/kg in data set [1] and 31 mg/kg in data set [5]. For the same molecule, the Suppression in data set [2] is 19%; in data set [4] it was 73%.

For `Oc1c2c(nn1-c1ccccc1)-c1ccccc1SC2`, the ED50 in data set [1] came to 70 mg/kg; in data set [5] it was 130 mg/kg. The Suppression was 1% in data set [2] and “Data unreliable” in data set [6]. The molecule also displayed a pKa in data set [3] of 7.48.

With `Oc1c2c(nn1-c1ccc(Cl)c(Cl)c1)-c1ccccc1SC2`, the ED50 turned out to be 1 mg/kg in data set [1] and 3 mg/kg in data set [5]. Also, the Suppression in data set [2] is reported as 62%; in data set [4], 87%.
